# Source: the M2OR odorant receptor database
# Tests used:
# Settings in all cases: stereoisomer not certain
# UniProt Q8VGX8 = molecular target: T1, UniProt Q8VGX8
# T1 sequence (whole entry): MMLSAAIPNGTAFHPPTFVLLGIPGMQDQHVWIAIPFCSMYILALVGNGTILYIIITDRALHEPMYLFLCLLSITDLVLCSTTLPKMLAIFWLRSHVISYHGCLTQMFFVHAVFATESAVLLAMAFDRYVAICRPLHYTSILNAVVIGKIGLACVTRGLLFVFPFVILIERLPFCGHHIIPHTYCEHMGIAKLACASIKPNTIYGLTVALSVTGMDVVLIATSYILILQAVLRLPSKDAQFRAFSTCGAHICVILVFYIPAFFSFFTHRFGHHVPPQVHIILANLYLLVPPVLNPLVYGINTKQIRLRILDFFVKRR
# How it was run: (§1)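 Assay methods differ from source to source, frequently being transient luciferase assays in mammalian cell lines. For each receptor–molecule pair, the label responsive (active) applies when the original authors judged the measured signal statistically different from baseline, and non-responsive (inactive) applies otherwise.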
# UniProt Q8VGY6 = molecular target: T2, UniProt Q8VGY6
# T2 sequence (whole entry): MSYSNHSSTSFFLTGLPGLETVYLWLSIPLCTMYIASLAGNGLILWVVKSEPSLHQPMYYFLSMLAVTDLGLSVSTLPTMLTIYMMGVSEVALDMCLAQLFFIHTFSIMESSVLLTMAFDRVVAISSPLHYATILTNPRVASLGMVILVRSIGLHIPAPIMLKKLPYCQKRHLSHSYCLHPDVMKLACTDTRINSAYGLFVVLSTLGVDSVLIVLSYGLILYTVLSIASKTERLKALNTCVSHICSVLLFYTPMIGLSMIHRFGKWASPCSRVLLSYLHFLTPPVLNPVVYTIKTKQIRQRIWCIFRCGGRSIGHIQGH
# How it was run: as §1
# UniProt Q8VGZ2 = molecular target: T3, UniProt Q8VGZ2
# T3 sequence (whole entry): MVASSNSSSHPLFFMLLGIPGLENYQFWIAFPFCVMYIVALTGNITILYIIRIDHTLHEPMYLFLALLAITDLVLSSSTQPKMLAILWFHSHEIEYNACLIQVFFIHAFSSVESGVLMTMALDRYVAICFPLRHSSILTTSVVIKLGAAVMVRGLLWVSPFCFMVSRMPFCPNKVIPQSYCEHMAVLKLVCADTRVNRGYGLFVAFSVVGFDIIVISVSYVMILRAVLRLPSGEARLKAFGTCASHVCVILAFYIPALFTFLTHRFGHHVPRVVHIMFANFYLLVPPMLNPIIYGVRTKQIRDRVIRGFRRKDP
# How it was run: as §1
# UniProt Q8VGZ7 = molecular target: T4, UniProt Q8VGZ7
# T4 sequence (whole entry): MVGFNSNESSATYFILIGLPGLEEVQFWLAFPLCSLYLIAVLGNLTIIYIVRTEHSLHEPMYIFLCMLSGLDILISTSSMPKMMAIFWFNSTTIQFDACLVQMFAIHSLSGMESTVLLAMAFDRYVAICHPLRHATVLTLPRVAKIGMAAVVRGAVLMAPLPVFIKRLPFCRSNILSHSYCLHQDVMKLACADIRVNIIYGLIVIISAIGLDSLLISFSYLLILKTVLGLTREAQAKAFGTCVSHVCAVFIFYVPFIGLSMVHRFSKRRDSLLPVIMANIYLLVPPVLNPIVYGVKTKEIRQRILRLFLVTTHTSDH
# How it was run: as §1
# UniProt Q8VH10 = molecular target: T5, UniProt Q8VH10
# T5 sequence (whole entry): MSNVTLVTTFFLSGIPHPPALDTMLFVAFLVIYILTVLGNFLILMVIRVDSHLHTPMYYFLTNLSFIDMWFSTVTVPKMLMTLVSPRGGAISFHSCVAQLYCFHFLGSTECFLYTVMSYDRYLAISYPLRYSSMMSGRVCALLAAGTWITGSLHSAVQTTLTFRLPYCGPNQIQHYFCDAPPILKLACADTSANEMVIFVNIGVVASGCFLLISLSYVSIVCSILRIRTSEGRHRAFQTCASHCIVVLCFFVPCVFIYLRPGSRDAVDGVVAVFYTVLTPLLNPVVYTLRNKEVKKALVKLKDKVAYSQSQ
# How it was run: as §1
# UniProt Q8VH16 = molecular target: T6, UniProt Q8VH16
# T6 sequence (whole entry): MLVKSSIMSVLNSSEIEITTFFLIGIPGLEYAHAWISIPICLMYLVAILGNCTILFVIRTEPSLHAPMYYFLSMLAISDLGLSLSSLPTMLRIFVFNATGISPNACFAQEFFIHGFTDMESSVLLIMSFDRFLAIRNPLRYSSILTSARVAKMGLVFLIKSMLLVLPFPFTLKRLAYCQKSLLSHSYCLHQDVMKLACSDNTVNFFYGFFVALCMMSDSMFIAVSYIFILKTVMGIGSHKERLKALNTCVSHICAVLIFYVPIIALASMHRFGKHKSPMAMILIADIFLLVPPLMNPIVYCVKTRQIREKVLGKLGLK
# How it was run: as §1
# UniProt Q8VH20 = molecular target: T7, UniProt Q8VH20
# T7 sequence (whole entry): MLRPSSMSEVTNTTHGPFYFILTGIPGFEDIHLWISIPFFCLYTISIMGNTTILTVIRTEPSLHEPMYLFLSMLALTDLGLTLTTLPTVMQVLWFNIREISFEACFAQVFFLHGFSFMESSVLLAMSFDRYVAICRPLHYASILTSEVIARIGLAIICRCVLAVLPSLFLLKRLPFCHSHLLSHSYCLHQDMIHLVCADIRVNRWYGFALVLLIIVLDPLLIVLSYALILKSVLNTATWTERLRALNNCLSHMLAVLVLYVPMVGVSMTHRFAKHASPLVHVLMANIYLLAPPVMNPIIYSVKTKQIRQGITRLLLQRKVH
# How it was run: as §1
# UniProt Q8VH21 = molecular target: T8, UniProt Q8VH21
# T8 sequence (whole entry): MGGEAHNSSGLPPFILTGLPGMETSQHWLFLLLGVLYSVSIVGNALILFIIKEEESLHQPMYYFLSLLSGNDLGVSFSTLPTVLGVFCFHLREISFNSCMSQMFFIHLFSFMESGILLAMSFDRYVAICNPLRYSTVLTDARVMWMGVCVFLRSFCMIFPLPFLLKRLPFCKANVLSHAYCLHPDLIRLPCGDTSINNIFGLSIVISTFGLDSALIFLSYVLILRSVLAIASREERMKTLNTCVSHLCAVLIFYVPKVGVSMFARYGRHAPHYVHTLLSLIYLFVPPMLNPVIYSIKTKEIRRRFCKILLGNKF
# How it was run: as §1
# UniProt Q920P1 = molecular target: T9, UniProt Q920P1
# T9 sequence (whole entry): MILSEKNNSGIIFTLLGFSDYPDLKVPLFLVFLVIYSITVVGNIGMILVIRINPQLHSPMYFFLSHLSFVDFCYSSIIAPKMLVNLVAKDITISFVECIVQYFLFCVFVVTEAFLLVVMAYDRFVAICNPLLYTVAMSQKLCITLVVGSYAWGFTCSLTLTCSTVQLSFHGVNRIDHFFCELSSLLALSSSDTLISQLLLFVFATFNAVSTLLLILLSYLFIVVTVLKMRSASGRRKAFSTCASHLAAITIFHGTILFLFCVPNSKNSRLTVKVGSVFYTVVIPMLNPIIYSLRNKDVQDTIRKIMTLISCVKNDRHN
# How it was run: as §1
# UniProt Q920P2 = molecular target: T10, UniProt Q920P2
# T10 sequence (whole entry): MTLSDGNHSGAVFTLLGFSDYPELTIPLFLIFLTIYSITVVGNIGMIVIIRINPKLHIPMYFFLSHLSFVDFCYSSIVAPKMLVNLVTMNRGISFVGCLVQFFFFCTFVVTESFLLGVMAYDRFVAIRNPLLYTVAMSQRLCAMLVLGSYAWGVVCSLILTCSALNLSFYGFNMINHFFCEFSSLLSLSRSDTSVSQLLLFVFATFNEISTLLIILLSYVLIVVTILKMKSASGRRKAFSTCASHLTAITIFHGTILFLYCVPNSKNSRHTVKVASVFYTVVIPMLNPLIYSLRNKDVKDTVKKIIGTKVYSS
# How it was run: as §1
# UniProt Q924H8 = molecular target: T11, UniProt Q924H8
# T11 sequence (whole entry): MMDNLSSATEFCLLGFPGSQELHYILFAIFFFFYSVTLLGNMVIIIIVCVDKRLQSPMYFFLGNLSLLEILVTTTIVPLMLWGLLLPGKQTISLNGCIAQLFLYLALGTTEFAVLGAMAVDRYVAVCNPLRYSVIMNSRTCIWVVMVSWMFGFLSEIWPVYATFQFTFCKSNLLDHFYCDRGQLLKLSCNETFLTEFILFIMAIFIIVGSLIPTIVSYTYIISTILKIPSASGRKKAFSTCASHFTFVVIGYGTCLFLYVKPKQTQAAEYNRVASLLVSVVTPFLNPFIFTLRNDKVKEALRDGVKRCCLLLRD
# How it was run: as §1
# UniProt Q9EPN9 = molecular target: T12, UniProt Q9EPN9
# T12 sequence (whole entry): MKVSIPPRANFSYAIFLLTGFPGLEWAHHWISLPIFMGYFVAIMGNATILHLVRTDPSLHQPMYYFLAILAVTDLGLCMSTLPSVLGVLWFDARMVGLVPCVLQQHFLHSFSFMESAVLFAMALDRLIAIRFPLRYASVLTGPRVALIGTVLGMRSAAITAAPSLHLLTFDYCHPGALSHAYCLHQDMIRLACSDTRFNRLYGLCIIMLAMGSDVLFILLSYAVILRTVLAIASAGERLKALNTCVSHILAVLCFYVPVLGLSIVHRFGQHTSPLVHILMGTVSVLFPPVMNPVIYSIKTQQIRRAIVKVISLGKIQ
# How it was run: as §1
# UniProt Q9R0K2 = molecular target: UniProt Q9R0K2
# Chain of UniProt Q9R0K2 (Q9R0K2 as listed by the source): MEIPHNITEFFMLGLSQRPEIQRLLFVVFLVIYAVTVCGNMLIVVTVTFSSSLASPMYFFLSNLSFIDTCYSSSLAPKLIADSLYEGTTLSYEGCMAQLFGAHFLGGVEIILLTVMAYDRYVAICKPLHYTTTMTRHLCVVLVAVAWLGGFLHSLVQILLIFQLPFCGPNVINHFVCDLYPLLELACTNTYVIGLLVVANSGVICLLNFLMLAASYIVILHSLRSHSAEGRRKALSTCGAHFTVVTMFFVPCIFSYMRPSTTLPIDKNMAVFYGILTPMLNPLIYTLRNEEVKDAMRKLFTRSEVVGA
# How it was run: as §1
# UniProt Q9WU86 = molecular target: T13, UniProt Q9WU86
# T13 sequence (whole entry): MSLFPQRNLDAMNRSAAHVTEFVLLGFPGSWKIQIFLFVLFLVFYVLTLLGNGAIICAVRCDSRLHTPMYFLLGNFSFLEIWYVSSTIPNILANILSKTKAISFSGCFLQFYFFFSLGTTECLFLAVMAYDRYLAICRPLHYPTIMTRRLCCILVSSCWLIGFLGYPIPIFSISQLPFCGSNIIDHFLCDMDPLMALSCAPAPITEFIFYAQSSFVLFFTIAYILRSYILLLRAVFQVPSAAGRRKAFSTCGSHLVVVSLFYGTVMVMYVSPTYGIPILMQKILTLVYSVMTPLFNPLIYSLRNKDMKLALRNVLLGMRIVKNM
# How it was run: as §1
# UniProt Q924X8 = molecular target: T14, UniProt Q924X8
# T14 sequence (whole entry): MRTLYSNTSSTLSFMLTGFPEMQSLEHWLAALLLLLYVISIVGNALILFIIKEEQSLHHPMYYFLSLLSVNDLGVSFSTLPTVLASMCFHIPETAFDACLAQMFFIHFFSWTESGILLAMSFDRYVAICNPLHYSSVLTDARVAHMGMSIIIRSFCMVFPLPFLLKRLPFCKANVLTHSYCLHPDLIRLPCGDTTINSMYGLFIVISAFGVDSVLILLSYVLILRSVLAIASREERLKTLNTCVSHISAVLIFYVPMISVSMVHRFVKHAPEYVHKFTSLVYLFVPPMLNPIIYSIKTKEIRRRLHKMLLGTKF
# How it was run: as §1
# UniProt Q99NH4 = molecular target: T15, UniProt Q99NH4
# T15 sequence (whole entry): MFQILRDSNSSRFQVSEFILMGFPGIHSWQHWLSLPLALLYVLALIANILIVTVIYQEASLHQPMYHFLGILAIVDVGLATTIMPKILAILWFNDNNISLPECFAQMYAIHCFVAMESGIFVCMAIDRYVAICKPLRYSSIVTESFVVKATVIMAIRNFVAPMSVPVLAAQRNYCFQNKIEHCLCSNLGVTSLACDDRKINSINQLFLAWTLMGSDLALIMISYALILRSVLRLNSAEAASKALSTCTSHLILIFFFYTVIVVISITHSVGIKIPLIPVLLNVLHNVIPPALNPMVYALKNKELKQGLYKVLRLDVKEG
# How it was run: as §1
# UniProt Q9WU94 = molecular target: T16, UniProt Q9WU94
# T16 sequence (whole entry): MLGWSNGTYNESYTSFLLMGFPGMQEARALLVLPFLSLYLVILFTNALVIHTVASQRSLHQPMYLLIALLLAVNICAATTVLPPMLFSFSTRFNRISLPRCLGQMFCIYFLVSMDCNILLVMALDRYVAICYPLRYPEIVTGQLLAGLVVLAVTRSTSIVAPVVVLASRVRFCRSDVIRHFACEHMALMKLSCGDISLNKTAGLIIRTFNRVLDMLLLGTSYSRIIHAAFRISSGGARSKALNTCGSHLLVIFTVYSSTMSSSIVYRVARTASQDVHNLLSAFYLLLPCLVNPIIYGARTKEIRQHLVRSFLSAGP
# How it was run: as §1
# UniProt Q9WVD7 = molecular target: T17, UniProt Q9WVD7
# T17 sequence (whole entry): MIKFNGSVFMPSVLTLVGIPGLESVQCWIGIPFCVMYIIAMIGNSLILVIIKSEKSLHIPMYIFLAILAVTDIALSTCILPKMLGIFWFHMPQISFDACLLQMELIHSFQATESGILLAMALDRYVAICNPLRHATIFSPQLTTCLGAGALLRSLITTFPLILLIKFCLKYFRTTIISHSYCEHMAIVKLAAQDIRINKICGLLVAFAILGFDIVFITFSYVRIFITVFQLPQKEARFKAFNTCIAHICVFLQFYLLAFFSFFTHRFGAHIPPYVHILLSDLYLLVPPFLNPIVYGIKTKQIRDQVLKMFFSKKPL
# How it was run: as §1
Structure (SMILES),odorant receptor agonist call (UniProt Q8VGX8),odorant receptor agonist call (UniProt Q8VGY6),odorant receptor agonist call (UniProt Q8VGZ2),odorant receptor agonist call (UniProt Q8VGZ7),odorant receptor agonist call (UniProt Q8VH10),odorant receptor agonist call (UniProt Q8VH16),odorant receptor agonist call (UniProt Q8VH20),odorant receptor agonist call (UniProt Q8VH21),odorant receptor agonist call (UniProt Q920P1),odorant receptor agonist call (UniProt Q920P2),odorant receptor agonist call (UniProt Q924H8),odorant receptor agonist call (UniProt Q9EPN9),odorant receptor agonist call (UniProt Q9R0K2),odorant receptor agonist call (UniProt Q9WU86),odorant receptor agonist call (UniProt Q924X8),odorant receptor agonist call (UniProt Q99NH4),odorant receptor agonist call (UniProt Q9WU94),odorant receptor agonist call (UniProt Q9WVD7)
COc1cc(C(=O)O)ccc1O,inactive,active,inactive,inactive,inactive,inactive,inactive,inactive,inactive,inactive,inactive,inactive,inactive,inactive,,,,
CCCCC(=O)O,inactive,inactive,inactive,inactive,inactive,inactive,inactive,active,,,inactive,inactive,inactive,inactive,inactive,inactive,inactive,inactive
